For 96 compounds, cytotoxicity results are on record in ChEMBL document CHEMBL4513216, “Probing the Open Global Health Chemical Diversity Library for Multistage-Active Starting Points for Next-Generation Antimalarials” (ACS Infect Dis, 2020).

A short description of the data set: Toxicity liver stage against HepG2, at 10uM. It is filed as cell-based. More on the design: test concentration 10 uM, cell line HepG2-A16-CD81EGFP. The settings on record: human, HepG2-A16-CD81EGFP cells; read-out: INHIBITION
The gist of the method: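 Uninfected HepG2-A16-CD81EGFP cells, 3 × 10^3 per well, 1536-well, plated on prespotted compound at 10 μM final, parasite-free screening media added to match infected plates; puromycin 10 μM positive, DMSO 0.5% negative; run in parallel with 48 h PbLuc assay at 37 °C, 5% CO2; viability by CellTiter-Glo luminescence, normalized to controls.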
Take `CC(C)(C)c1nc(CN2CCc3onc(-c4cccc(F)c4)c3C2)no1`: the cytotoxicity at 10 µM turned out to be 6.2%.

`O=C(c1ccccn1)N1C[C@H]2CC[C@@H](C1)N(C(=O)CCC1CCCC1)C2`: the cytotoxicity at 10 µM worked out at 3.07%.

On to `Cc1cnc(NCc2csc(C(C)C)n2)nc1-c1cnn(C)c1`, for which the cytotoxicity at 10 µM came to 2.83%.

Turning to `CC1=N[C@@]2(CC[C@@H]3CN(CC4CC4)C[C@@H]32)C(=O)N1CC1CC1`, the cytotoxicity at 10 µM was 3.82%.

For `CCN1N=C(C(=O)N2CCCC(c3nc(C)cs3)C2)CCC1=O` (stereo unspecified), the cytotoxicity at 10 µM was -3.12%.

Consider `CCC(=O)N(C)CC(=O)Nc1ccc(Br)cn1`, for which the cytotoxicity at 10 µM was determined as 7.48%.

Consider `Cc1nn(C)c(Cl)c1S(=O)(=O)N(C)c1ccc(Cl)cn1`, for which the cytotoxicity at 10 µM was determined as 7.92%.

Regarding `N#Cc1cccc(CS(=O)(=O)NCC(O)Cc2ccccc2)c1` (stereo unspecified), the cytotoxicity at 10 µM stood at 2.99%.

As for `c1cnc(-c2nc(CN3CCN(CC4CC4)CC3)cs2)nc1`, the cytotoxicity at 10 µM was -10.1%.

With `CC(C)Cc1noc(CNc2cc3c(cc2Cl)OCCCO3)n1`, the cytotoxicity at 10 µM came out at 6.48%.

Consider `O=S(=O)(c1cccnc1)N1C[C@H]2CC[C@@H](C1)N(Cc1ccccc1)C2`, for which the cytotoxicity at 10 µM was -5.79%.

On to `CCN1CC2(CC1=O)CN(Cc1cnn(C)c1)CCN(C(C)=O)C2` (stereo unspecified), for which the cytotoxicity at 10 µM was -12.5%.

For `CC(=O)NCCSCCOc1cccc(Br)c1`, the cytotoxicity at 10 µM is 10.1%.

As for `CSc1nccn1-c1cccc(C(=O)NCc2nnc(C)n2C)c1`, the cytotoxicity at 10 µM is -9.46%.

Turning to `CCN(C)S(=O)(=O)NCC1(c2ccccc2Br)CC1`, the cytotoxicity at 10 µM was determined as 1.22%.

`CC1CCN(C(=O)c2cccc(CN3CCOCC3)c2)CC1`: the cytotoxicity at 10 µM was 8.07%.

For the compound `Cc1ccc(C(=O)NCc2cc(F)ccc2N2CCCN(C)CC2)o1`, the cytotoxicity at 10 µM was -9.7%.

Consider `O=S(=O)(C1CC1)N1CCC2(CC1)COC(COc1ccccn1)C2` (stereo unspecified), for which the cytotoxicity at 10 µM came out at 3.35%.

`COc1ccc(CN2CCn3cc(CNC(=O)C4CCC4)nc3C2)cc1`: the cytotoxicity at 10 µM was determined as 5.42%.

For the compound `CC(=O)NCCNC(=O)C1(N2CCCCC2)Cc2ccccc2C1`, the cytotoxicity at 10 µM is -6.53%.

As to `O=C1OCCN1CCN1CCCN(Cc2ccccc2F)CC1`, the cytotoxicity at 10 µM is -7.11%.

Take `Cc1ccc(OCC(O)COC2CCOCC2)c(Cl)c1` (stereo unspecified): the cytotoxicity at 10 µM is -5.27%.

Consider `COC(C)c1cccc(NCc2ccsc2)c1` (stereo unspecified), for which the cytotoxicity at 10 µM was -4.53%.

For the compound `Cc1sc(NC(=O)CCC(=O)O)c(C(N)=O)c1-c1ccc(Cl)cc1Cl`, the cytotoxicity at 10 µM came to 15.6%.

`OCCn1nccc1C1CCN(CCCOc2ccc(F)cc2)CC1`: the cytotoxicity at 10 µM was -4.3%.

Regarding `CCc1nc(C2NC3(CCCC3)C(=O)N2CC2CC2)cs1` (stereo unspecified), the cytotoxicity at 10 µM was -1.09%.

For `CCCc1nc(C)c(C(=O)NC2CCN(CC(N)=O)CC2)s1`, the cytotoxicity at 10 µM is -6.3%.

In the case of `Cc1noc(C)c1C(C)NC(=O)N1CCCN(C(=O)c2ccsc2)CC1` (stereo unspecified), the cytotoxicity at 10 µM is -0.77%.

`O[C@@H]1CC(CNCC2CCCC2)(COc2cccnc2)C[C@@H]1O` (stereo partly specified): the cytotoxicity at 10 µM was -6.53%.

Regarding `CC(NCc1ccc(OCC(N)=O)cc1)c1ccc2c(c1)CCCC2` (stereo unspecified), the cytotoxicity at 10 µM is -0.699%.

In the case of `O=C1CCCCN1CCCNCc1cnc(C2CCC2)s1`, the cytotoxicity at 10 µM was 0.00973%.

For the compound `O=S(=O)(NCC1CCOC1)N1CCc2ccccc2C1` (stereo unspecified), the cytotoxicity at 10 µM is -4.06%.

Turning to `CCn1ncc(Br)c1CN(C)S(=O)(=O)c1ccc(C)cc1`, the cytotoxicity at 10 µM worked out at 14.5%.

As for `Cc1noc(C)c1C(=O)N1CCC(c2cc3cnccc3[nH]2)CC1`, the cytotoxicity at 10 µM was determined as 7.07%.

With `CN(C)CCOCC1CN(Cc2ccc(F)cc2)Cc2nnn(C)c21` (stereo unspecified), the cytotoxicity at 10 µM stood at 4.59%.

Regarding `CC1(C)[C@H](Cc2cc(CO)on2)C[C@@H]1N(CC1CC1)CC1CC1`, the cytotoxicity at 10 µM amounted to 3.82%.

Regarding `Cc1cccc(CN2C[C@@H]3COC[C@]3(CNC(=O)N3CCCC3)C2)n1`, the cytotoxicity at 10 µM was 1.05%.

`Cc1cnn(CC2CCCN2Cc2noc(CC(C)C)n2)c1` (stereo unspecified): the cytotoxicity at 10 µM was -5.04%.

`CSc1ccc(CN(C(=O)c2cc(C)[nH]c(=O)c2)C2CC2)cc1`: the cytotoxicity at 10 µM was -49.5%.

Turning to `CCS(=O)(=O)NCCCNC(=O)N(C)C(C)c1ccccn1` (stereo unspecified), the cytotoxicity at 10 µM came out at 7.31%.

With `O=S(=O)(C1CC1)N1CC[C@]2(C[C@@H](Oc3ncccc3F)CO2)C1`, the cytotoxicity at 10 µM was -74.1%.

Regarding `CC(C)C(=O)N1CCC2(CC1)NC(=O)[C@H]1CN(Cc3cccnc3)C[C@H]12`, the cytotoxicity at 10 µM was -0.331%.

On to `N#Cc1cccc(C(=O)N2CCc3c(COCC4CC4)cncc3C2)c1`, for which the cytotoxicity at 10 µM stood at 8.25%.

Turning to `CCn1ccnc1CNC1CC(=O)N(CCc2cccc(Cl)c2)C1` (stereo unspecified), the cytotoxicity at 10 µM was -127%.

Take `Cn1cc(NC(=O)c2cc[nH]n2)cc(Cl)c1=O`: the cytotoxicity at 10 µM is -18.3%.

For `Cn1ncnc1NS(=O)(=O)c1ccc(F)cc1Cl`, the cytotoxicity at 10 µM was found to be 5.73%.

`Cc1ccc(C(=O)N(C)CC(=O)Nc2cccc(C)n2)cn1`: the cytotoxicity at 10 µM was -21.2%.

Take `CC(C)n1nc(CNc2ncccn2)c2c1CN(C)CC2`: the cytotoxicity at 10 µM was -142%.

For the compound `CCOCc1ncn2c1CN(S(=O)(=O)c1ccc(F)cc1)CC2`, the cytotoxicity at 10 µM stood at 1.29%.

`O=C(NC1CCc2nccn2C1)c1ccc(NC2CC2)nc1` (stereo unspecified): the cytotoxicity at 10 µM came to 9.93%.

As to `O=C(O)c1cc(C=Cc2ccccc2)ncn1`, the cytotoxicity at 10 µM amounted to 5.17%.

As to `Cn1nc2c(cc1=O)CN(CCCOc1ccc(C#N)cc1)CC2`, the cytotoxicity at 10 µM is 22.9%.

For `CN1CC(=O)N(c2ccsc2)CC12CCN(S(=O)(=O)C1CC1)C2` (stereo unspecified), the cytotoxicity at 10 µM is -0.298%.

With `COc1ccccc1[C@@H]1CN(Cc2c(C)noc2C)C[C@H]1C(=O)O`, the cytotoxicity at 10 µM was -9.94%.

For the compound `CC(=O)N1CCC(Oc2cccc(C#N)c2)CC1`, the cytotoxicity at 10 µM was 6.35%.

With `COc1ccc(F)c(CN2CCCC(O)(CNCc3ncc[nH]3)C2=O)c1` (stereo unspecified), the cytotoxicity at 10 µM was found to be 5.87%.

Consider `Cc1ccc(S(=O)(=O)Cc2noc([C@@H]3C[C@@H](O)CN3)n2)cc1`, for which the cytotoxicity at 10 µM was -5.78%.

Take `Cc1ccc(S(=O)(=O)Nc2ccc(C)c(C(=O)O)c2)s1`: the cytotoxicity at 10 µM is -1.51%.

Consider `Cc1cnn(CC2CN(Cc3cccc(OC(C)C)c3)CCO2)c1` (stereo unspecified), for which the cytotoxicity at 10 µM is -4.83%.

Take `CN(CCNC(=O)Nc1cnn(C)c1)Cc1ccc(F)cc1`: the cytotoxicity at 10 µM worked out at 7.72%.

As for `CN1CCNC(Cc2ccc(-c3ccccc3)cc2)C1=O` (stereo unspecified), the cytotoxicity at 10 µM was -41.9%.

Regarding `NC(=O)CSc1nnc2[nH]c(=O)c3c(n12)CCCC3`, the cytotoxicity at 10 µM was -4.44%.

In the case of `CCn1nc2c(cc1=O)CN(CC(=O)Nc1nc(C)c(C)s1)CC2`, the cytotoxicity at 10 µM is -8.8%.

As for `CCC(C(=O)N1CCCSCC1)N1CCCC1=O` (stereo unspecified), the cytotoxicity at 10 µM was determined as 6.27%.

With `c1cc2ccc(N3CCN(Cc4ccc5c(c4)OCO5)CC3)nc2[nH]1`, the cytotoxicity at 10 µM was -6.07%.

Turning to `O=C(c1cc(-n2cccc2)ccc1Cl)N1CCC2(CC1)OCCO2`, the cytotoxicity at 10 µM is -7.58%.

Turning to `Cc1ccnc(NC(=O)C2CCCO2)c1` (stereo unspecified), the cytotoxicity at 10 µM is -11.3%.

For `CS(=O)(=O)NCC1CCCN(Cc2ccc(F)c3cccnc23)C1` (stereo unspecified), the cytotoxicity at 10 µM was -12.6%.

Consider `CCOC(=O)c1n[nH]cc1-c1cncn1CCn1nc(C)c(Cl)c1C`, for which the cytotoxicity at 10 µM is -15.1%.

On to `COc1ccc2nnc(C(=O)NC3CCCC3)nc2c1`, for which the cytotoxicity at 10 µM is 6.17%.

In the case of `O=C(O)CCc1cccc(C2CCCN2Cc2ccc(F)c(F)c2)n1` (stereo unspecified), the cytotoxicity at 10 µM is -5.25%.

As to `Cn1cc(-c2c(C#N)c(N)nc3c2CCc2[nH]ccc2-3)cc1C#N`, the cytotoxicity at 10 µM is -1.68%.

On to `CCOCc1nc(N2CCCC2)sc1C(=O)NCCC(=O)OCC`, for which the cytotoxicity at 10 µM is -3.66%.

On to `CC(C)c1nnsc1CNC(=O)C1CCN(C(=O)C2CCC2)CC1`, for which the cytotoxicity at 10 µM was -2.75%.

On to `CN(C)CCN1C[C@@H]2CN(C(=O)c3ccsc3)C[C@@H]2C1=O`, for which the cytotoxicity at 10 µM is -7.79%.

In the case of `CCN1CCc2c(sc3c2C(=O)NC(C=Cc2ccccc2)N3)C1` (stereo unspecified), the cytotoxicity at 10 µM was found to be 4.73%.

Consider `Cn1ccnc1CN1CCN(c2ncnc3ccsc23)CC1`, for which the cytotoxicity at 10 µM was -7.95%.

As to `CCN(Cc1nc2c(cnn2C)c(=O)[nH]1)c1cccc(F)c1`, the cytotoxicity at 10 µM is -0.746%.

As to `O=C(c1cnccn1)N1CCC2(CCN(Cc3ccsc3)C2)CC1`, the cytotoxicity at 10 µM is -3.33%.

As to `Cc1ncsc1C(=O)N1CCCC1c1c(C)nn(C)c1C` (stereo unspecified), the cytotoxicity at 10 µM is 0.71%.

Turning to `Cc1ccc2c(c1)C1(CCN(C(=O)C3CC3)CC1)CC2N1CCOCC1` (stereo unspecified), the cytotoxicity at 10 µM was -128%.

For `O=C(c1cccc(F)c1)N1CCOC(c2nc(-c3ncccn3)no2)C1` (stereo unspecified), the cytotoxicity at 10 µM worked out at 5.3%.

`COc1cccc(OCC(=O)N(C)c2cccnc2)c1`: the cytotoxicity at 10 µM was -2.66%.

Consider `CN(C)CCN1CCC2(CCCN(C(=O)C3CCC3)C2)CC1`, for which the cytotoxicity at 10 µM was 4.38%.

As to `F[C@@H]1CN(CC2CC2)C[C@@H]1OCc1nc2ccc(C(F)(F)F)cc2[nH]1`, the cytotoxicity at 10 µM is -6.22%.

As to `CCc1noc(CS(=O)(=O)Cc2nc(Cc3ccccc3)no2)n1`, the cytotoxicity at 10 µM was 5.45%.

Turning to `COc1ccc(COCC(O)CNC(=O)c2ccc(C#N)cc2)cc1` (stereo unspecified), the cytotoxicity at 10 µM amounted to 0.561%.

Take `CNC(=O)c1cccc(CCNC(=O)N2CCc3ccccc3C2)c1`: the cytotoxicity at 10 µM is 6.72%.

`CN(C)c1ccc(C(=O)N2CCN(C(=O)N3CCCCC3)CC2)nn1`: the cytotoxicity at 10 µM is -9.14%.

Consider `Cc1nn(C)c(C)c1CC(=O)N1CCCC(n2ccnc2)C1` (stereo unspecified), for which the cytotoxicity at 10 µM is -11.5%.

As to `CC(C)Sc1ncccc1C(=O)NCc1ccc(CS(C)(=O)=O)cc1`, the cytotoxicity at 10 µM amounted to 3.78%.

For `CCN(C)c1ncnc2c1CCN(C(=O)c1cnccn1)CC2`, the cytotoxicity at 10 µM was -1.86%.

In the case of `Cc1nc(C2CCCN2CC(=O)NCCOc2ccc(F)cc2)no1` (stereo unspecified), the cytotoxicity at 10 µM was -9.63%.

Turning to `O=C(NCc1cc[nH]n1)NCC(c1ccccc1Cl)N1CCCC1` (stereo unspecified), the cytotoxicity at 10 µM came to 14.7%.

Turning to `c1cnnc(N2CCCC(NCc3ccc(-n4cccn4)cc3)C2)c1` (stereo unspecified), the cytotoxicity at 10 µM was found to be 0.241%.

Take `Cc1cc2c(=O)n3c(nc2s1)CCN(Cc1cnc(C(C)C)nc1)CC3`: the cytotoxicity at 10 µM turned out to be 10.5%.
